In ChEMBL document CHEMBL3351306, “Physicochemical property-driven optimization of diarylaniline compounds as potent HIV-1 non-nucleoside reverse transcriptase inhibitors” (Bioorg Med Chem Lett, 2014):
In brackets after ≈: the same amount, converted by molar mass.

Assays:
[1] = system: Human immunodeficiency virus 1; experiment: Antiviral activity against wild type HIV1 3B infected in human MT2 cells assessed as inhibition of viral replication; type: functional, organism-based; conditions: Human immunodeficiency virus 1, 3B
[2] = system: MT2; experiment: Cytotoxicity against human MT2 cells assessed as cell viability; type: cell-based
Procedure, shortened: (§1)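 Run in MT-2 cells, at least in triplicate, reported as mean ± SD; the paired antiviral measurement used wild-type HIV-1 IIIB replication in MT-2 cells.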

[3] = Selectivity index, ratio of CC50 for human MT2 cells to EC50 for wild type HIV1 3B; type: toxicity, cell-based; conditions: read-out: Selectivity Index; procedure, shortened: as §1
[4] = system: Human immunodeficiency virus 1; experiment: Fold resistance, ratio of EC50 for HIV1 A17 expressing K103N/Y181C mutant infected in human MT2 cells to EC50 for wild-type HIV1 3B infected in human MT2 cells; type: functional
[5] = Aqueous solubility of the compound at pH 2 by HPLC analysis; type: physicochemical; conditions: buffer
Procedure, shortened: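 Solubility in aqueous buffer at pH 2.0, chosen to mimic stomach conditions; dissolved compound quantified by HPLC.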

[6] = Aqueous solubility of the compound at pH 7.4 by HPLC analysis; type: physicochemical; conditions: buffer
Procedure, shortened: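 Solubility in aqueous buffer at pH 7.4, chosen to mimic plasma conditions; dissolved compound quantified by HPLC.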

[7] = Lipophilicity, log P of the compound by HPLC analysis; type: physicochemical
Procedure, shortened: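 Log P determined experimentally by HPLC at pH 7.4.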

[8] = system: Human immunodeficiency virus 1; experiment: Antiviral activity against drug-resistant HIV1 A17 expressing K103N/Y181C mutant infected in human MT2 cells assessed as inhibition of viral replication; conditions: Human immunodeficiency virus 1, A17, MT2

Question: Which results are given for CNCc1cc(N)c(Nc2ccc(C#N)cc2)cc1Oc1c(C)cc(C#N)cc1C?
Answer: EC50 [1]: 9.94 nM; CC50 [2]: 12700 nM; selectivity ratio [3]: 1280; Ratio EC50 [4]: 11.6; solubility [5]: 263 µg/mL (≈ 662 µM); solubility [6]: 159 µg/mL (≈ 400 µM); logP [7]: 1.86; EC50 [8]: 115 nM

Question: Which EC50 [1] does the source give for Cc1cc(C#N)cc(C)c1Oc1cc(Nc2ccc(C#N)cc2)c(N)cc1CNC1CC1 here?
Answer: The EC50 was 10.6 nM.

Question: And the CC50 [2]?
Answer: The CC50 was 12100 nM.

Question: What about the selectivity ratio [3] of the same compound?
Answer: The selectivity ratio was 1140.

Question: What about the “Ratio EC50” value [4] of the same compound?
Answer: The value was 12.3.

Question: And the solubility [5]?
Answer: The solubility was 286 µg/mL (≈ 675 µM).

Question: What about the solubility [6] of the same compound?
Answer: Its solubility is 13 µg/mL (≈ 30.7 µM).

Question: And the logP [7]?
Answer: Its logP is 3.84.

Question: What about the EC50 [8] of the same compound?
Answer: Its EC50 is 130 nM.

Question: What does the source list for COCc1cc(N)c(Nc2ccc(C#N)cc2)cc1Oc1c(C)cc(C#N)cc1C?
Answer: EC50 [1]: 3.54 nM; CC50 [2]: 146000 nM; selectivity ratio [3]: 41200; Ratio EC50 [4]: 84.2; solubility [5]: 3.75 µg/mL (≈ 9.41 µM); solubility [6]: 0.07 µg/mL (≈ 0.176 µM); logP [7]: 3.84; EC50 [8]: 298 nM

Question: Which results are given for COCc1cc(N)c(Nc2ccc(C#N)cc2)cc1Oc1c(C)cc(CCC#N)cc1C?
Answer: EC50 [1]: 3.25 nM; selectivity ratio [3]: > 61500; Ratio EC50 [4]: 0.91; solubility [5]: 1.82 µg/mL (≈ 4.27 µM); solubility [6]: 0.66 µg/mL (≈ 1.55 µM); logP [7]: 3.25; EC50 [8]: 2.95 nM

Question: Which EC50 [1] does the source give for Cc1cc(C#N)cc(C)c1Oc1cc(Nc2ccc(C#N)cc2)c(N)cc1COC(C)C here?
Answer: The EC50 was 14 nM.

Question: And the CC50 [2]?
Answer: Its CC50 is 89400 nM.

Question: And the selectivity ratio [3]?
Answer: Its selectivity ratio is 6390.

Question: What about the “Ratio EC50” value [4] of the same compound?
Answer: The value was 22.5.

Question: What about the EC50 [8] of the same compound?
Answer: The EC50 was 315 nM.

Question: Which EC50 [1] does the source give for CC(=O)OCc1cc(N)c(Nc2ccc(C#N)cc2)cc1Oc1c(C)cc(C#N)cc1C here?
Answer: The EC50 was 1.06 nM.

Question: What about the CC50 [2] of the same compound?
Answer: The CC50 was 113000 nM.

Question: And the selectivity ratio [3]?
Answer: The selectivity ratio was 107000.

Question: And the “Ratio EC50” value [4]?
Answer: Its value is 353.

Question: What about the solubility [5] of the same compound?
Answer: The solubility was 16.7 µg/mL (≈ 39.2 µM).

Question: And the solubility [6]?
Answer: Its solubility is 0.2 µg/mL (≈ 0.469 µM).

Question: What about the logP [7] of the same compound?
Answer: Its logP is 4.4.

Question: And the EC50 [8]?
Answer: Its EC50 is 374 nM.

Question: What does the source list for Cc1cc(/C=C/C#N)cc(C)c1Nc1ccnc(Nc2ccc(C#N)cc2)n1 [RILPIVIRINE]?
Answer: CC50 [2]: 90700 nM; logP ([7]; read-out: logP): > 5

Question: With Cc1cc(C#N)cc(C)c1Oc1cc(Nc2ccc(C#N)cc2)c(N)cc1CO as the compound, how does the EC50 [1] read?
Answer: The EC50 was 1.07 nM.

Question: And the CC50 [2]?
Answer: Its CC50 is 122000 nM.

Question: And the selectivity ratio [3]?
Answer: The selectivity ratio was 114000.

Question: What about the “Ratio EC50” value [4] of the same compound?
Answer: The value was 30.9.

Question: What about the solubility [5] of the same compound?
Answer: Its solubility is 9.12 µg/mL (≈ 23.7 µM).

Question: And the solubility [6]?
Answer: The solubility was 0.86 µg/mL (≈ 2.24 µM).

Question: And the logP [7]?
Answer: Its logP is 3.57.

Question: What about the EC50 [8] of the same compound?
Answer: The EC50 was 33.1 nM.

Question: What does the source list for CC(=O)OCc1cc(N)c(Nc2ccc(C#N)cc2)cc1Oc1c(C)cc(CCC#N)cc1C?
Answer: EC50 [1]: 0.96 nM; CC50 [2]: 44800 nM; selectivity ratio [3]: 46700; Ratio EC50 [4]: 5.1; solubility [5]: 2.63 µg/mL (≈ 5.79 µM); solubility [6]: 1.86 µg/mL (≈ 4.09 µM); logP [7]: 2.84; EC50 [8]: 4.92 nM

Question: For COCc1cc(N)c(Nc2ccc(C#N)cc2)cc1Oc1c(C)cc(/C=C/C#N)cc1C, which EC50 [1] is on record?
Answer: Its EC50 is 5.74 nM.

Question: And the CC50 [2]?
Answer: Its CC50 is 50300 nM.

Question: And the selectivity ratio [3]?
Answer: Its selectivity ratio is 8760.

Question: What about the “Ratio EC50” value [4] of the same compound?
Answer: Its value is 2.6.

Question: What about the solubility [5] of the same compound?
Answer: Its solubility is 1.7 µg/mL (≈ 4 µM).

Question: What about the solubility [6] of the same compound?
Answer: The solubility was 0.11 µg/mL (≈ 0.259 µM).

Question: What about the logP [7] of the same compound?
Answer: The logP was 4.13.

Question: What about the EC50 [8] of the same compound?
Answer: Its EC50 is 14.7 nM.

Question: For Cc1cc(C#N)cc(C)c1Oc1cc(Nc2ccc(C#N)cc2)c(N)cc1CN1CCN(C)CC1, which EC50 [1] is on record?
Answer: The EC50 was 170 nM.

Question: What about the CC50 [2] of the same compound?
Answer: Its CC50 is 96900 nM.

Question: What about the selectivity ratio [3] of the same compound?
Answer: Its selectivity ratio is 570.

Question: What about the “Ratio EC50” value [4] of the same compound?
Answer: The value was >11.8.

Question: What about the EC50 [8] of the same compound?
Answer: The EC50 was > 2000 nM.

Question: Which EC50 [1] does the source give for Cc1cc(C#N)cc(C)c1Oc1cc(Nc2ccc(C#N)cc2)c(N)cc1CNCCCO here?
Answer: The EC50 was 6.1 nM.

Question: What about the CC50 [2] of the same compound?
Answer: Its CC50 is 15100 nM.

Question: And the selectivity ratio [3]?
Answer: The selectivity ratio was 2480.

Question: What about the “Ratio EC50” value [4] of the same compound?
Answer: The value was >328.

Question: What about the solubility [5] of the same compound?
Answer: Its solubility is 290 µg/mL (≈ 657 µM).

Question: And the solubility [6]?
Answer: The solubility was 236 µg/mL (≈ 534 µM).

Question: What about the logP [7] of the same compound?
Answer: Its logP is 1.81.

Question: And the EC50 [8]?
Answer: The EC50 was > 2000 nM.

Question: For CC(=O)OCc1cc(N)c(Nc2ccc(C#N)cc2)cc1Oc1c(C)cc(/C=C/C#N)cc1C, which EC50 [1] is on record?
Answer: The EC50 was 0.82 nM.

Question: And the CC50 [2]?
Answer: Its CC50 is 96300 nM.

Question: What about the selectivity ratio [3] of the same compound?
Answer: The selectivity ratio was 117000.

Question: What about the “Ratio EC50” value [4] of the same compound?
Answer: The value was 44.5.

Question: What about the solubility [5] of the same compound?
Answer: Its solubility is 1.87 µg/mL (≈ 4.13 µM).

Question: What about the solubility [6] of the same compound?
Answer: Its solubility is 0.49 µg/mL (≈ 1.08 µM).

Question: And the logP [7]?
Answer: The logP was 4.48.

Question: What about the EC50 [8] of the same compound?
Answer: Its EC50 is 36.5 nM.
